For series [1], the target named is Mitogen-activated protein kinase kinase kinase kinase 2 (Homo sapiens) (UniProt Q12851). In words: Inhibition of GCK (unknown origin) at 0.49 uM relative to control.
Series [2] deals with Tyrosine-protein kinase TXK (Homo sapiens) (UniProt P42681). The series can be described thus: Inhibition of TXK (unknown origin) at 0.49 uM relative to control.
Series [3] addresses Glycogen synthase kinase-3 alpha (Homo sapiens) (UniProt P49840). The series can be described thus: Inhibition of GSK3-alpha (unknown origin) at 0.49 uM relative to control.
The species named for series [4] is Homo sapiens. The series can be described thus: Inhibition of PKA (unknown origin) at 0.49 uM relative to control.
Series [5] addresses Casein kinase I isoform gamma-3 (Homo sapiens) (UniProt Q9Y6M4). The series can be described thus: Inhibition of CSNK1G3 (unknown origin) at 0.49 uM relative to control.
In series [6] the target is High affinity nerve growth factor receptor (Homo sapiens) (UniProt P04629). In words: Inhibition of TRKA (unknown origin) at 0.49 uM relative to control.
Series [7] concerns the target Fibroblast growth factor receptor 4 (Homo sapiens) (UniProt P22455). In words: Inhibition of FGFR4 (unknown origin) at 0.49 uM relative to control.
In series [8] the target is Proto-oncogene tyrosine-protein kinase receptor Ret (Homo sapiens) (UniProt P07949). In words: Inhibition of RET (unknown origin) at 0.49 uM relative to control.
Series [9] concerns the target Protein kinase C gamma type (Homo sapiens) (UniProt P05129). In words: Inhibition of PKC-gamma (unknown origin) at 0.49 uM relative to control.
Series [10] addresses Tyrosine-protein kinase JAK2 (Homo sapiens) (UniProt O60674). In words: Inhibition of JAK2 (unknown origin) at 0.49 uM relative to control.
In series [11] the target is CDK6/cyclin D3 (Homo sapiens) (UniProt P30281+Q00534). The series can be described thus: Inhibition of CDK6/CyclinD3 (unknown origin) at 0.49 uM relative to control. It counts as protein-complex assay.
For series [12], the system named is Platelet-derived growth factor receptor alpha (Homo sapiens), P16234 [V561D]. The series can be described thus: Inhibition of PDGFRA V561D mutant (unknown origin) at 0.49 uM relative to control.
Series [13] deals with Epidermal growth factor receptor (Homo sapiens), P00533 [L858R,T790M]. In words: Inhibition of EGFR T790M/L858R double mutant (unknown origin) at 0.49 uM relative to control.
Series [14] has as its target Mitogen-activated protein kinase 11 (Homo sapiens) (UniProt Q15759). The series can be described thus: Inhibition of p38-beta2 (unknown origin) at 0.49 uM relative to control.
For series [15], the species on record is Homo sapiens. In words: Inhibition of ACK (unknown origin) at 0.49 uM relative to control.
In series [16] the target is Serine/threonine-protein kinase 4 (Homo sapiens) (UniProt Q13043). In words: Inhibition of MST1 (unknown origin) at 0.49 uM relative to control.
Series [17] deals with Ephrin type-A receptor 4 (Homo sapiens) (UniProt P54764). The series can be described thus: Inhibition of EPHA4 (unknown origin) at 0.49 uM relative to control.
Series [18] deals with Casein kinase I isoform gamma-1 (Homo sapiens) (UniProt Q9HCP0). The series can be described thus: Inhibition of CK1-gamma1 (unknown origin) at 0.49 uM relative to control.
In series [19] the target is Mitogen-activated protein kinase 1 (Homo sapiens) (UniProt P28482). In words: Inhibition of Erk2 (unknown origin) at 0.49 uM relative to control.
Series [20] deals with Serine/threonine-protein kinase Chk2 (Homo sapiens) (UniProt O96017). In words: Inhibition of CHK2 (unknown origin) at 0.49 uM relative to control.
The target of series [21] is Dual specificity tyrosine-phosphorylation-regulated kinase 3 (Homo sapiens) (UniProt O43781). In words: Inhibition of DYRK3 (unknown origin) at 0.49 uM relative to control.
The target of series [22] is Aurora kinase B (Homo sapiens) (UniProt Q96GD4). In words: Inhibition of AurB (unknown origin) at 0.49 uM relative to control.
Series [23] can be described thus: Clearance in C57BL/6J mouse at 30 mg/kg, iv by LC-MS/MS analysis. It counts as ADME, organism-based. The settings on record: in vivo. Summed up: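 C57BL/6J mice got a single 30 mg/kg intravenous dose as a solution in 92 mM SBE7-β-CyD. The value is the average of two animals.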
The target in series [24] is Protein kinase C beta type (Homo sapiens) (UniProt P05771). In words: Inhibition of PKC-beta2 (unknown origin) at 0.078 uM relative to control.
In series [25] the target is Serine/threonine-protein kinase PAK 2 (Homo sapiens) (UniProt Q13177). The series can be described thus: Inhibition of PAK2 (unknown origin) at 0.078 uM relative to control.
Series [26] addresses RAC-beta serine/threonine-protein kinase (Homo sapiens) (UniProt P31751). The series can be described thus: Inhibition of AKT2 (unknown origin) at 0.078 uM relative to control.
The target of series [27] is Serine/threonine-protein kinase BRSK2 (Homo sapiens) (UniProt Q8IWQ3). In words: Inhibition of BRSK2 (unknown origin) at 0.45 uM relative to control.
The target of series [28] is Cyclin-dependent kinase 2 (Homo sapiens) (UniProt P24941). The series can be described thus: Inhibition of CDK2 (unknown origin) at 0.45 uM relative to control.
Series [29] addresses Leukocyte tyrosine kinase receptor (Homo sapiens) (UniProt P29376). In words: Inhibition of LTK (unknown origin) at 0.45 uM relative to control.
For series [30], the target named is Protein kinase C epsilon type (Homo sapiens) (UniProt Q02156). In words: Inhibition of PKC-epsilon (unknown origin) at 0.45 uM relative to control.
The target of series [31] is Phosphorylase b kinase gamma catalytic chain, liver/testis isoform (Homo sapiens) (UniProt P15735). The series can be described thus: Inhibition of PhKg2 (unknown origin) at 0.45 uM relative to control.
The target in series [32] is Dual specificity tyrosine-phosphorylation-regulated kinase 2 (Homo sapiens) (UniProt Q92630). The series can be described thus: Inhibition of DYRK2 (unknown origin) at 0.45 uM relative to control.
In series [33] the target is Serine/threonine-protein kinase D3 (Homo sapiens) (UniProt O94806). In words: Inhibition of PKD3 (unknown origin) at 0.45 uM relative to control.
In series [34] the test system is Tyrosine-protein kinase ABL1 (Homo sapiens), P00519 [Q252H]. In words: Inhibition of Abl Q252H mutant (unknown origin) at 0.45 uM relative to control.
The target in series [35] is Tyrosine-protein kinase Mer (Homo sapiens) (UniProt Q12866). In words: Inhibition of Mer (unknown origin) at 0.45 uM relative to control.

Turning to `Cc1[nH]nc(C2CC2)c1-c1ccc2c(NC(=O)C3CC3)noc2c1`, the inhibition in series [1] is 11.3%; in [2] it was -0.3%; in series [3] it was 2%; in [4] it was 2.3%; in series [5], 2.3%; in [6], 3.7%. For the same molecule, the inhibition in series [7] was 0.3%; in series [8], 15%; in series [9], 2%; in [10], -1.7%; in series [11], 1.7%; in series [12] it was -0.7%. Also, the inhibition is -1% in series [13]; 0.7% in series [14]; 2.3% in series [15]; 9.3% in series [16]; 2.3% in [17]; 0.7% in series [18]. The inhibition was -0.3% in series [19], 8% in [20], 1% in series [21] and -6.3% in series [22].
`COC(=O)Nc1noc2cc(-c3c(-c4ccccn4)n[nH]c3C)ccc12`: the clearance in [23] amounted to 14.5 mL/min/kg. Further, the inhibition in series [24] is 8.7%; in [25], -5.3%; in [26], 4%.
For the molecule `Cc1n[nH]c(C)c1-c1ccc2c(NC(=O)c3ccc(N4CCN(C)CC4)cc3)n[nH]c2c1`, the inhibition in series [27] was 13.3%; in series [28], 6%; in series [29], 0%; in series [30] it was 9%; in series [31] it was 1.7%; in series [32] it was 8%. Further, the inhibition in series [33] stood at 0.3%; in series [34], 72%; in series [35] it was 0.7%.

Broadly, the inhibition is the drop in the measured response relative to a control, in per cent. Broadly, the clearance is the rate of elimination divided by the concentration. A low value points to a low capacity for elimination.

The values are drawn from ChEMBL document CHEMBL4052759, “Discovery of DS79182026: A potent orally active hepcidin production inhibitor” (Bioorg Med Chem Lett, 2017).
